According to ChEMBL document CHEMBL1155073, “Molecular recognition of a DNA:RNA hybrid: sub-nanomolar binding by a neomycin-methidium conjugate” (Bioorg Med Chem Lett, 2008):

Key:
[1] = Binding affinity to synthetic poly(dA-dT):poly(dA-dT) DNA:DNA duplex assessed as association constant at 20 degC
How it was run: (§1)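 Apparent association constant is estimated from the UV/CD melting-temperature shift (Eq. 1). Binding stoichiometry n comes from fluorescence titrations, duplex melting enthalpy from DSC, and free ligand is taken as half the total. The value is extrapolated to 20 °C by integrated van't Hoff using dilution-corrected excess-site ITC enthalpies (15, 20, 25 °C) and derived ΔCp. Buffer: 10 mM sodium cacodylate, 0.5 mM EDTA, 100 mM NaCl, pH 5.5.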

[2] = Binding affinity to synthetic poly(rA):poly(dT) DNA:RNA hybrid assessed as melting temperature at 2.2 uM
How it was run: (§2)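 Thermal denaturation of each nucleic acid (20 µM/bp) with ligand at 2.2 µM, with melting temperatures read from UV and CD melting profiles. ΔTm is taken against the ligand-free Tm0.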

[3] = Binding affinity to synthetic A-site RNA assessed as melting temperature at 2.2 uM; how it was run: as §2
[4] = Binding affinity to synthetic poly(rA):poly(rU) RNA:RNA duplex assessed as melting temperature at 2.2 uM; how it was run: as §2
[5] = Binding affinity to synthetic poly(dA):poly(rU) DNA:RNA hybrid assessed as association constant at 20 degC; how it was run: as §1
[6] = Binding affinity to synthetic poly(rA):poly(rU) RNA:RNA duplex assessed as change in melting temperature at 2.2 uM; how it was run: as §2
[7] = Binding affinity to synthetic poly(dA):poly(rU) DNA:RNA hybrid assessed as change in melting temperature at 2.2 uM; how it was run: as §2
[8] = Binding affinity to synthetic poly(dA):poly(dT) DNA:DNA duplex assessed as change in melting temperature at 2.2 uM; how it was run: as §2
[9] = Binding affinity to synthetic poly(dA): 2poly(dT) DNA:DNA duplex assessed as change in melting temperature at 2.2 uM; how it was run: as §2
DNA [10] = assay: Binding affinity to calf thymus DNA assessed as change in melting temperature at 2.2 uM; assay type: nucleic-acid assay; conditions: Bos taurus; how it was run: as §2
[11] = Binding affinity to synthetic poly(dA-dT):poly(dA-dT) DNA:DNA duplex assessed as change in melting temperature at 2.2 uM; how it was run: as §2
[12] = Binding affinity to synthetic poly(rA):poly(rU) RNA duplex assessed as association constant at 20 degC
[13] = Binding affinity to synthetic poly(dA-dT):poly(dA-dT) DNA: DNA duplex assessed as melting temperature at 2.2 uM; how it was run: as §2
[14] = Binding affinity to synthetic poly(dA):2poly(dT) DNA:DNA duplex assessed as melting temperature at 2.2 uM; how it was run: as §2
[15] = Binding affinity to synthetic poly(dG):poly(dC) DNA:DNA duplex assessed as melting temperature at 2.2 uM; how it was run: as §2
[16] = Binding affinity to synthetic poly(rA):poly(dT) DNA:RNA hybrid assessed as change in melting temperature at 2.2 uM; how it was run: as §2
[17] = Binding affinity to synthetic A-site RNA assessed as change in melting temperature at 2.2 uM; how it was run: as §2
DNA [18] = assay: Binding affinity to calf thymus DNA assessed as melting temperature at 2.2 uM; assay type: nucleic-acid assay; conditions: Bos taurus; how it was run: as §2
[19] = Binding affinity to synthetic poly(dA):poly(dT) DNA:DNA duplex assessed as melting temperature at 2.2 uM; how it was run: as §2
[20] = Binding affinity to synthetic poly(dA):poly(rU) DNA:RNA hybrid assessed as melting temperature at 2.2 uM; how it was run: as §2
[21] = Binding affinity to synthetic poly(rA):poly(rU) DNA:RNA hybrid assessed as association constant at 20 degC; how it was run: as §1

Row | Structure (SMILES) | Ka [1] | Tm [4] | Ka [5] | Ka [12] | Tm [13] | Tm [20] | other results
1 | C[n+]1c(-c2ccc(C(=O)NCCSC[C@H]3O[C@@H](O[C@@H]4[C@@H](O)[C@H](N)C[C@H](N)[C@H]4O[C@H]4O[C@H](CN)[C@@H](O)[C@H](O)[C@H]4N)[C@H](O)[C@@H]3O[C@H]3O[C@@H](CN)[C@@H](O)[C@H](O)[C@H]3N)cc2)c2cc(N)ccc2c2ccc(N)cc21 | 1 ×10⁶ /M | 77 °C | 4.8 ×10¹⁰ /M | 2.1 ×10⁹ /M | 66.2 °C | 90.5 °C | Tm [2]: 82.4 °C; Tm [3]: 79.8 °C; ΔTm [6]: 34.3 °C; ΔTm [7]: 46.9 °C; ΔTm [8]: 7.7 °C; ΔTm [9]: 7.7 °C; ΔTm (DNA [10]): > 8.1 °C; ΔTm [11]: 7.4 °C; Tm [14]: 75.9 °C; Tm [15]: > 95 °C; ΔTm [16]: 20.1 °C; ΔTm [17]: 8.1 °C; Tm (DNA [18]): > 95 °C; Tm [19]: 76.1 °C
2 | NC[C@@H]1O[C@H](O[C@H]2[C@@H](O)[C@H](O[C@@H]3[C@@H](O)[C@H](N)C[C@H](N)[C@H]3O[C@H]3O[C@H](CN)[C@@H](O)[C@H](O)[C@H]3N)O[C@@H]2CO)[C@H](N)[C@@H](O)[C@@H]1O | 7 ×10⁴ /M | 64.7 °C | 9.9 ×10⁶ /M | 2.6 ×10⁷ /M | 62.9 °C | 65.8 °C | 
3 | CC[n+]1c(-c2ccccc2)c2cc(N)ccc2c2ccc(N)cc21 | 2 ×10⁵ /M | 64.2 °C | 9.3 ×10⁶ /M |  | 63.2 °C | 61.8 °C | Ka [21]: 1.8 ×10⁶ /M
